Screening data from PubChem BioAssay.
A selection: hits, their analogues and other compounds. The true share with any hit is near 12%.
ROMK mod – human ROMK K+ channel modulation, primary screen. actives 2% (n = 130,000). Tet-inducible ROMK, thallium flux fluorescence; actives lie on both sides. B-score at 10 µM;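 active means signal ratio slope over the read window, or its plate-corrected B-score, at least 3 SD from the plate mean, either direction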;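 further: B-score of the F/F0 ratio slope over 7 to 12 s after thallium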
Cl transport mod – KCC2 (human) Cl- transport modulation | Q9H2X9 | KCC2 cells, thallium flux FluoZin-2 fluorescence | B-score of Tl+ flux slope (higher = more flux/activation; lower = inhibition) at 10 µM | actives 2.2% (n = 190,000) | AID 1456;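 active means thallium flux slope and its plate-corrected score both differing from the plate sample mean at a set confidence after two filtering rounds, in either direction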;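 further: slope of fluorescence scaled to starting intensity during 10 to 20 s after thallium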
Diaph inh CS – counter-screen for diaphorase-based assays: diaphorase inhibitors and chemical oxidizers | inhibition, % at 20 µM | actives 0.69% (n = 190,000) | AID 1217 | diaphorase resazurin-to-resorufin fluorescence, NADH, 16 min; bacterial (C. kluyveri) enzyme, not human;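 active means primary screen inhibition at 20 µM above a set limit, cut at about 50% in these data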;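 further: plate controls were DMSO with full reaction for no effect and wells lacking NADH for full effect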
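material = Clostridium kluyveri diaphorase enzyme | amount = 0.14 U/mL diaphorase, enzyme working solution | schedule = incubation 16 min, room temperature | detection = fluorescence of resorufin formed from resazurin, Ex 544/Em 590 nm | benchmarks = positive control minus NADH, DMSO neutral control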
Lmaj promast – inhibitors of Leishmania major promastigote growth; Leishmania major promastigotes, resazurin fluorescence viability; inhibition, % at 10 µM; actives 9% (n = 200,000); in the data active means inhibition above about 50%;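 further: promastigotes grown with compound for 44 hours at 28 °C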
Diaphorase act – diaphorase activation or chemical reduction counter-screen; Diaphorase/resazurin coupled assay, resorufin fluorescence, 16 min; hits give high values; 1 = vehicle wells, 0 = NADH-free wells; activation factor at 20 µM; actives 0.005% (n = 190,000); AID 1229;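 active means diaphorase activity raised at least twofold by the compound at 20 µM; inactive means activation factor below 2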
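Material: bacterial diaphorase enzyme (C. kluyveri); amount: enzyme 0.07 U/mL final; reagent: NADH substrate 0.114 mM plus resazurin dye 0.1 mM, final; doses: single compound dose of 20 µM, 1% DMSO final; timing: 16 min enzyme reaction, ambient temperature; measured by: fluorescence of resorufin, 544 nm excitation, 590 nm emission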
WT yeast gro inh – growth inhibition of WT yeast, mitochondrial fusion screen | mitochondrial fusion phenotypic screen, WT strain | inhibition, % at 10 µM | actives 2.1% (n = 190,000) | AID 1362; in the data active means inhibition above about 58%; tested in S. cerevisiae
The depositor's hits bear a star; / = no result shown.

SMILES	ROMK mod	Cl transport mod	Diaph inh CS	Lmaj promast	Diaphorase act	WT yeast gro inh
Cc1cccc(CN2C(=O)c3ccccc3Sc3ccc(C(=O)NCCN4CCOCC4)cc32)c1	-1.3	-1.6	21	100*	0.8	-13
CC(C)CNC(=O)c1ccccc1NC(=O)c1ccccc1N(C)S(=O)(=O)c1ccccc1	/	-1	9	8	0.9	4
CCn1c(Sc2nc(C)nc3scc(-c4cccs4)c23)n[nH]c1=O	/	-1.7	13	30	0.9	82*
CC(C)C(OC(=O)/C=C/c1ccc2c(c1)OCO2)C(=O)NC(N)=O (configuration not stated)	1.7	0.35	1	-2	1	13
CSc1nc2ncc(C(=O)O)c(N)n2n1	0.027	-0.73	6	-3	0.9	-10
CCc1cc2c(=O)c(-c3cnn(-c4ccccc4)c3)c(C)oc2cc1OCC(=O)Nc1cccc(C)c1	/	0.47	-2	66*	1	7
O=C(CSc1ccc(Br)cc1)N1CCN(C(=O)c2ccco2)CC1	0.065	-0.85	16	-4	0.8	-6
Cc1ccc(SCCC(=O)NC2CC2)cc1	1.4	0.048	/	-4	/	-6
COCCn1c(C)cc(C(=O)COC(=O)c2ccc([N+](=O)[O-])o2)c1C	-0.43	0.04	4	75*	1	34
O=Nc1c2ccc[nH]c-2c2ccc([N+](=O)[O-])cc12	-0.3	-0.11	5	12	1	-1
CCOC(=O)c1c(NC(=O)CN2CCCc3ccccc32)sc(C)c1CC	0.16	0.59	15	1	0.9	-3
COc1ccc(Cl)cc1C(=O)NCC(C)C	/	/	1	-2	1	-2
NC(=S)NC1CCS(=O)(=O)C1 (configuration not stated)	1.1	0.22	1	-3	1	4
Cc1ccc(NC(=O)CSc2nc3ccccc3c(=O)n2CCCN2CCCCC2)cc1Cl	-2	-0.35	-10	101*	1.1	35
Cc1ccc(C(=O)N2CCC3(CC2)Oc2ccc(F)cc2C(=O)C32CC(c3ccc(Cl)cc3)=NO2)s1 (configuration not stated)	/	-0.032	/	/	/	/
CCNC(=S)Nc1nc2c(cc1C(=O)OCC)CCCC2	/	41*	-3	-1	1	3
Cc1ccc(Oc2ccc(-c3nc(N)nc(N)n3)cc2)cc1	/	/	13	98*	0.9	39
COc1cccc(NC(=O)CN(C)C(C)C(=O)Nc2cc([N+](=O)[O-])ccc2Cl)c1 (configuration not stated)	-2	-2.2	9	32	0.9	1
O=C(c1ccncc1)N1CCN(C2CCC(c3ccccc3)CC2)CC1 (configuration not stated)	-0.49	0.25	/	/	/	/
Cc1c(C#N)c(N=CN(C)C)c(C(=O)c2ccc(Br)cc2)n1-c1ccccc1	0.89	-0.65	5	100*	1	-7
CC(C)=NNc1nc2sc3c(c2c(=O)[nH]1)CC(C)(C)OC3	0.19	0.51	9	-10	0.9	-15
O=C(CCc1ccccc1)NNC(=O)c1cccc(F)c1	0.89	-1.5	-14	-4	1.1	17
N=c1c2c(n(Cc3ccc(Cl)cc3)c3c1CCC3)CCC2	/	-0.018	16	99*	0.8	62*
Clc1ccc(-c2n[nH]c3c2CCC3)c(Cl)c1	/	-0.69	22	-1	0.8	68*
COC(=O)C(Sc1nc(C)cc(C)c1C#N)c1ccccc1 (configuration not stated)	/	-0.34	11	98*	0.9	25
COc1ccc(/C=N/NC(=O)c2nn(-c3ccc(Cl)cc3)c(=O)c3c(N)scc23)cc1	0.2	-0.6	50*	69*	0.5	44
O=C(Nc1cccc(Cl)c1)OCCN1CCN(Cc2ccccc2)CCC1=O	-0.6	-1.6	11	30	0.9	24
O=C(Nc1ccc(F)cc1)c1sc2cc(C(F)(F)F)cnc2c1-c1cccs1	-0.69	0.24	5	56*	0.9	11
